Consider 30 compounds from ChEMBL document CHEMBL4765352, “Discovery of AdipoRon analogues as novel AMPK activators without inhibiting mitochondrial complex I” (Eur J Med Chem, 2020).

A word on the half-life: it is the time needed for the level to fall by half in the phase considered.

The test system of one data set is C2C12. Briefly: Activation of AMPK in mouse C2C12 cells assessed as increase in AMPK phosphorylation at Thr172 residue at 10 uM measured after 2 hrs by Western blot analysis. It counts as cell-based. To be noted: filed as activator. In a few lines:
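C2C12 myoblasts differentiated in DMEM with 2% horse serum for 5-7 days until myotubes formed. Treated for 2 h, either at 10 μM or across a concentration range, or at 10 μM over a time course. RIPA lysates (~30 µg protein) blotted for p-AMPK/AMPK and p-ACC/ACC, detected by ECL. The p-AMPK/AMPK ratio is expressed as fold of the DMSO vehicle.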
For orientation: In western blotting, separated proteins are transferred to a membrane and probed.

Data set [1] can be described thus: Induction of glucose consumption in mouse C2C12 cells at 10 uM measured after 12 hrs by glucose oxidase method (reference value: 100 %). It counts as functional. In a few lines:
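Differentiated C2C12 myotubes were switched to DMEM containing 2.75 g/L glucose and treated for 12 h at 37 °C, with cell-free blank wells as reference. Glucose left in the medium was measured by the GOD-POD method at 570 nm. Consumption was derived by subtraction and expressed as percentage of the DMSO group.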

Data set [2] is described as follows: Inhibition of bovine heart mitochondrial complex 1 at 5 to 20 uM measured every minute for 2 hrs by microplate reader based assay. To be noted: cattle, dose 5-20 µM. It counts as tissue-based, Bos taurus. An outline of the steps:
(§1)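 Bovine heart mitochondria in detergent were captured on a complex I antibody-coated plate for 2 h at room temperature. Phospholipids were added, then complex I solution with compound, rotenone control or DMSO. NADH oxidation was followed as the fall in A340, read every minute for at least 2 h at 30 °C.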

Data set [3] in a line: Metabolic stability in ICR/CD-1 mouse liver microsomes assessed as half life preincubated for 5 mins followed by NADPH addition and measured up to 45 mins by LC/MS analysis. In kind it is ADME, Microsome. The note with it: time 50 min. In a few lines:
(§2)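 Compound was preincubated with mouse (ICR/CD-1) or human liver microsomes in potassium phosphate buffer at 37 °C for 5 min, then NADPH was added to start the reaction. Samples were quenched with acetonitrile containing tolbutamide internal standard at 0, 5, 15, 30 and 45 min. Parent compound measured by LC/MS; ketanserin served as control.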

Data set [4] in a line: Metabolic stability in human liver microsomes assessed as half life preincubated for 5 mins followed by NADPH addition and measured up to 45 mins by LC/MS analysis. The note with it: time 50 min. It counts as ADME, Microsome. In a few lines: as §2
A general note: Liver microsomes are a subcellular fraction often used to study metabolism.

A short description of data set [5]: Metabolic stability in human liver microsomes assessed as compound remaining preincubated for 5 mins followed by NADPH addition and measured up to 45 mins by LC/MS analysis. In kind it is ADME, Microsome. The note with it: time 50 min, read-out: Stabilty. In a few lines:
as §2

The nature of data set [6]: Metabolic stability in ICR/CD-1 mouse liver microsomes assessed as compound remaining preincubated for 5 mins followed by NADPH addition and measured up to 45 mins by LC/MS analysis. In kind it is ADME, Microsome. To be noted: time 50 min, read-out: Stabilty. In a few lines:
as §2

Data set [7] deals with Mus musculus. Briefly: Hypoglycemic activity in 6 hrs fasted normal lean C57BL/6 mouse assessed as improved glucose tolerance at 10 mg/kg, ig pretreated for 2 hrs followed by glucose challenge and measured up to 90 mins post glucose challenge starting from 120 mins prior to compound treatment by IPGTT. In kind it is functional, organism-based. The note with it: time 210.0 min.

The test system of data set [8] is Mus musculus. Briefly: Activation of AMPK in normal lean C57BL/6 mouse assessed as increase in phosphorylated ACC level in skeletal muscle at 100 mg/kg, ig administered for 4 weeks by Western blot analysis. It counts as functional, organism-based. The note with it: Skeletal muscle tissue. In a few lines:
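Male C57BL/6 mice, 9 weeks old, dosed intragastrically once daily for 4 weeks alongside vehicle controls. Heart and skeletal muscle were homogenized in RIPA buffer with protease/phosphatase inhibitors and centrifuged at 10,600 g for 20 min. About 30 µg protein was blotted for p-AMPK and p-ACC and detected by ECL.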

The next data set relates to A549. Briefly: Activation of AMPK in human A549 cells harboring mutant LKB1. In kind it is cell-based. To be noted: filed as activator.
Data set [9] is described as follows: Inhibition of bovine heart mitochondrial complex 1 at 10 uM measured every minute for 2 hrs by microplate reader based assay. It counts as tissue-based, Bos taurus. To be noted: cattle. An outline of the steps:
as §1

Data set [10] has as its system Mus musculus. Briefly: Hypoglycemic activity in 6 hrs fasted normal lean C57BL/6 mouse assessed as reduction in blood glucose level at 100 mg/kg, ig pretreated for 2 hrs followed by glucose challenge and measured up to 90 mins post glucose challenge starting from 120 mins prior to […] by IPGTT. It counts as functional, organism-based. To be noted: time 210.0 min. In a few lines:
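C57BL/6 mice (male, 8-10 weeks, n=6 per group) fasted 6 h, then given compound or vehicle intragastrically. Two hours later, 20% glucose was injected i.p. at 2 g/kg. Tail-vein glucose read by glucometer at -120, 0, 20, 40, 60 and 90 min, and net AUC calculated. Doses were 25, 50 and 100 mg/kg.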

Data set [11] in a line: Metabolic stability in ICR/CD-1 mouse liver microsomes assessed as intrinsic clearance preincubated for 5 mins followed by NADPH addition and measured up to 45 mins by LC/MS analysis. The note with it: time 50 min, read-out: CLH. In kind it is ADME, Microsome. An outline of the steps:
(§3)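 Compound and liver microsomes in preheated potassium phosphate buffer, held at 37 °C for 5 min. Reaction started with NADPH and stopped at 0, 5, 15, 30 and 45 min with acetonitrile containing tolbutamide internal standard. Samples centrifuged at 6000 rpm for 15 min, supernatant analysed by LC/MS. Ketanserin run as assay control. Performed by a contract lab.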

The nature of data set [12]: Metabolic stability in human liver microsomes assessed as intrinsic clearance preincubated for 5 mins followed by NADPH addition and measured up to 45 mins by LC/MS analysis. To be noted: time 50 min, read-out: CLH. In kind it is ADME, Microsome. In a few lines: as §3
A short description of data set [13]: Inhibition of mitochondrial complex 1 in human HepG2 cells assessed as increase in AMP/ATP ratio at 0.5 uM. It counts as cell-based. The note with it: hepg2, 0.5 µM. In a few lines:
(§4)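 HepG2 cells treated with 10 μM or 0.5 μM compound, or DMSO. Cellular ADP:ATP and AMP:ATP ratios were measured. Three replicates, given as mean ± SD and compared by Student's t test.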

Data set [14] in a line: Inhibition of mitochondrial complex 1 in human HepG2 cells assessed as increase in ADP/ATP ratio at 0.5 uM. In kind it is cell-based. To be noted: hepg2, 0.5 µM. In a few lines: as §4

Activity calls are given as the source filed them.

Take `CC(C)(Oc1ccc(Cl)cc1)C(=O)Nc1ccc(OCc2ccc(S(C)(=O)=O)cc2)cc1`: in the data set with C2C12, the result was Active. For the same compound, the Activity in data set [1] amounted to 144.4%.

Consider `CC(C)(Oc1ccc(Cl)cc1)C(=O)N1CCC(NC(=O)Nc2ccc(C(F)(F)F)cc2)CC1`, for which the outcome with C2C12 was Active. The “inhibition (INH)” value in data set [2] was “Not Active”. Further, in data set [1], the Activity was determined as 137.2%. Regarding `COc1ccc(COc2ccc(NC(=O)C(C)(C)Oc3ccc(Cl)cc3)cc2)cc1`, the Activity in [1] was determined as 134.7%. The same measure, in the same setting: for `CC(C)(Oc1ccc(Cl)cc1)C(=O)N1CCC(NC(=O)Nc2ccc(C#N)cc2)CC1` the value was 116.2%; for `Cc1ccc(NC(=O)NC2CCN(C(=O)C(C)(C)Oc3ccc(Cl)cc3)CC2)cc1`, 93.7%.

In the case of `CC(C)(Oc1ccc(Cl)cc1)C(=O)Nc1ccc(OCc2ccc(OC(F)(F)F)cc2)cc1`, in [1], the Activity is recorded as 133.4%. In data set [1], `CC(C)(Oc1ccc(Cl)cc1)C(=O)N1CCC(NC(=O)Nc2ccc(OC(F)(F)F)cc2)CC1` registered an Activity of 104.2%. The same measure, in the same setting: for `CCOC(=O)c1ccc(NC(=O)NC2CCN(C(=O)C(C)(C)Oc3ccc(Cl)cc3)CC2)cc1` the value was 126.1%; for `CC(C)(Oc1ccc(Cl)cc1)C(=O)Nc1ccc(OCc2ccc(F)cc2)cc1`, 107.6%.

For `CC(C)(Oc1ccc(Cl)cc1)C(=O)N1CCC(NC(=O)Nc2ccc(Cl)cc2)CC1`, the result in the data set with C2C12 was Active. This compound showed an Activity in [1] of 104.1%.

`CC(C)(Oc1ccc(Cl)cc1)C(=O)N1CCC(NC(=O)Nc2ccccc2C(F)(F)F)CC1` showed an Activity in data set [1] of 116.1%. Turning to `CC(C)(Oc1ccc(Cl)cc1)C(=O)Nc1ccc(OCc2ccc(C(F)(F)F)cc2)cc1`, the half-life in data set [3] and in data set [4] was more than 120 min each time. In [2], the “inhibition (INH)” value is reported as “Active”. The same compound came in with an Activity in data set [1] of 156.1%. Further, the remaining at 0.75 h in [5] came out at 93%; in data set [6], 91%.

`CC(C)(Oc1ccc(Cl)cc1)C(=O)N1CCC(NC(=O)Nc2ccc(F)c(Cl)c2)CC1`: the Activity in data set [1] was found to be 116.7%. Consider `Cc1ccc(COc2ccc(NC(=O)C(C)(C)Oc3ccc(Cl)cc3)cc2)cc1`, for which, in data set [1], the Activity turned out to be 102.2%.

For the compound `CC(C)(Oc1ccc(Cl)cc1)C(=O)N1CCC(NC(=O)Nc2ccc(C(=O)O)cc2)CC1`, in data set [1], the Activity is reported as 117.7%. Take `O[C@@H]1CO[C@H]2[C@@H]1OC[C@H]2Oc1nc2nc(-c3ccc(-c4ccccc4)cc3)c(Cl)cc2[nH]1`: the result in the data set with Mus musculus [7], in the data set on Mus musculus [8], with C2C12 and in the data set with A549 was Active. Turning to `O=C(COc1ccc(C(=O)c2ccccc2)cc1)NC1CCN(Cc2ccccc2)CC1`, the outcome in the data set with C2C12 and in the data set with Mus musculus [10] was Active. In addition, the Activity in data set [1] is listed as 132.4%. Further, the “inhibition (INH)” value in [9] is reported as “Active”.

As to `CC(C)(Oc1ccc(Cl)cc1)C(=O)N1CCC(NC(=O)Nc2ccc(F)cc2)CC1`, the result in the data set with C2C12 was Active. In addition, the Activity in data set [1] is 119.3%. Regarding `O=C(c1ccc(F)cc1)C1CCN(CCn2c(=O)[nH]c3ccccc3c2=O)CC1` [KETANSERIN], the CLint scaled in data set [11] amounted to 258 mL/min/kg; in [12], 71 mL/min/kg. In addition, the figures for the half-life in [3] and in data set [4] were 21 min and 25 min, respectively. `COc1ccc(NC(=O)NC2CCN(C(=O)C(C)(C)Oc3ccc(Cl)cc3)CC2)cc1` showed an Activity in data set [1] of 134.4%.

For `COC(=O)c1ccc(COc2ccc(NC(=O)C(C)(C)Oc3ccc(Cl)cc3)cc2)cc1`, in data set [1], the Activity worked out at 124.7%. Consider `CC(C)(Oc1ccc(Cl)cc1)C(=O)N1CCC(NC(=O)Nc2ccc([N+](=O)[O-])cc2)CC1`, for which the Activity in data set [1] was found to be 115.4%.

Regarding `CC(C)(Oc1ccc(Cl)cc1)C(=O)N1CCC(NC(=O)Nc2ccccc2)CC1`, the Activity in data set [1] was found to be 118%. Still for that read-out and setting: for `CC(C)(Oc1ccc(Cl)cc1)C(=O)Nc1ccc(OCc2ccc(C(=O)O)cc2)cc1` the value was 116.5%. On to `CC(C)(Oc1ccc(Cl)cc1)C(=O)Nc1ccc(OCc2ccc(Cl)cc2)cc1`, for which, in the data set with C2C12, the outcome was Active. The compound further came in with an Activity in [1] of 129%.

In data set [1], `CC(C)(Oc1ccc(Cl)cc1)C(=O)Nc1ccc(OCc2ccc(C(C)(C)C)cc2)cc1` displayed an Activity of 105.3%.

On to `COc1ccc(C(=O)C2CCN(C(=O)c3ccc(C(=O)NC4CCN(Cc5ccc(C#N)cc5)CC4)cn3)CC2)cc1`, for which the “inhibition (INH)” value in data set [13] and in data set [14] was “Active” throughout.

For `CC(C)(Oc1ccc(Cl)cc1)C(=O)N1CCC(NC(=O)Nc2ccc(Br)cc2)CC1`, the Activity in [1] worked out at 127.3%. In [1], `CC(C)(Oc1ccc(Cl)cc1)C(=O)N1CCC(NC(=O)Nc2cccc(C(F)(F)F)c2)CC1` registered an Activity of 91%. For `CC(C)(Oc1ccc(Cl)cc1)C(=O)Nc1ccc(OCc2ccc(Br)cc2)cc1`, in data set [1], the Activity is 112.7%.
